Among the data in ChEMBL document CHEMBL4513216, “Probing the Open Global Health Chemical Diversity Library for Multistage-Active Starting Points for Next-Generation Antimalarials” (ACS Infect Dis, 2020) are cytotoxicity values, retold here.

A short description of this data set: Toxicity liver stage against HepG2, at 10uM. In kind it is cell-based. More on the design: test concentration 10 uM, cell line HepG2-A16-CD81EGFP. To be noted: human, HepG2-A16-CD81EGFP cells; read-out: INHIBITION
Put shortly: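 Uninfected HepG2-A16-CD81EGFP cells, 3 × 10^3 per well, 1536-well, plated on prespotted compound at 10 μM final, parasite-free screening media added to match infected plates; puromycin 10 μM positive, DMSO 0.5% negative; run in parallel with 48 h PbLuc assay at 37 °C, 5% CO2; viability by CellTiter-Glo luminescence, normalized to controls.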

As to `O=c1[nH]c2cc3c(cc2cc1CN1CCCC1c1ccccn1)CCC3` (stereo unspecified), the cytotoxicity at 10 µM is -2.11%.
As for `CSCC(=O)N1CCc2nc(C)nc(NCc3ccccc3)c2CC1`, the cytotoxicity at 10 µM came to 1.69%.
As for `O=C(O)c1cncc(Cc2cccc(F)c2)c1`, the figure is 5.31%.
As for `Cc1ncsc1CN1CCOC(C)(C(=O)N(C)C)C1` (stereo unspecified), the figure is 12.1%.
As for `CNC(=O)c1cc2c(nc1NCC1CC1)CCN(CC1CC1)CC2`, the figure is 0.864%; as for `CC(Cn1cccn1)NC(=O)NCc1ccccn1` (stereo unspecified), 6.79%; as for `CC(C)c1ccc(C#N)c(N2CC(C)(C)[C@@](C)(O)C2)n1`, 2.71%.
As for `COc1ccc(-n2ncc3c2NC(=O)CSC3CC(C)C)cc1` (stereo unspecified), the cytotoxicity at 10 µM was -0.418%.
As for `CCN1CCN(C(=O)c2ccc3c(c2)CCCN3)[C@H]2CS(=O)(=O)C[C@H]21`, the figure is -57.8%; as for `CCN(c1ccsc1C(=O)N1CCSCC1)S(=O)(=O)c1ccccc1`, 8.24%.
The figure for `Cc1nc(CN2CCOCC2c2[nH]ncc2C)cs1` (stereo unspecified) is 2.15%; for `CSCc1noc(CN2CCC3(CC2)CC(=O)N(CC=C(C)C)C3)n1` it is -0.589%; for `O=C(CN1CCOCC1)N(c1ccccc1)c1ccccc1` it is -11.8%.
`O=C(O)C1CN(c2cccc(F)c2)CCO1` (stereo unspecified): the cytotoxicity at 10 µM was -25.2%.
The figure for `O=C(c1ccsc1)N1C[C@H]2CN(Cc3cccc(F)c3)C(=O)[C@H]2C1` is 0.98%; for `Cn1nc(C2CCCN(Cc3cccc(F)c3)C2)c2nccnc21` (stereo unspecified) it is -3.96%; for `O=C(NCCc1c[nH]c2ccccc12)C1CCC(Cn2cnnn2)CC1` (stereo unspecified) it is -12.7%.
As for `COc1ccccc1CC(C)CC(=O)N(C)Cc1cc(C)on1` (stereo unspecified), the figure is 3.8%; as for `O=C1NCCCc2[nH]c(Cc3cccc(Cl)c3)nc21`, 13%; as for `Cc1cc(C)c2nc(CN3CCC(N4CCOCC4)CC3)cc(O)c2c1`, -0.173%.
In the case of `CCn1cc(NC(=O)CCc2ccc3c(c2)OCCCO3)cn1`, the cytotoxicity at 10 µM is -9.26%.
As for `CN1C(=O)CO[C@H](c2ccc(NC(=O)NC(C)(C)C)cc2)[C@H]1CO`, the figure is -0.973%; as for `COc1ccc(C)cc1C(=O)N1C[C@@H](CN(C)CCO)[C@@H](CO)C1`, -0.828%.
As for `CN(C)c1cc(C(=O)Nc2ccccc2C(=O)NC(C)(C)C)ccn1`, the figure is 2.46%; as for `Cn1cccc1C(=O)Nc1cc(F)ccc1OCC1CCCO1` (stereo unspecified), -7.59%; as for `Cc1cc(NC(=O)Cn2ncc(SCC(N)=O)c(Cl)c2=O)ccc1Br`, 15.3%.
`COCCNC(=O)[C@@H]1CCO[C@@H]2CCN(c3ccc(C)nn3)C[C@@H]21`: the cytotoxicity at 10 µM is -73.2%.
For `NCC(c1ccc(Cl)cc1)N1CCc2sccc2C1` (stereo unspecified), the cytotoxicity at 10 µM is 6.33%.
In the case of `CC(CO)(NC(=O)NCCc1ccc(Br)s1)C1CC1` (stereo unspecified), the cytotoxicity at 10 µM was -2.43%.
As for `Cc1cc(C)n(C2CCCN(C(=O)CCNS(C)(=O)=O)C2)n1` (stereo unspecified), the figure is 6.62%; as for `COCC1CN(Cc2ccccn2)Cc2nn(C)cc21` (stereo unspecified), -87.5%; as for `CCNC(c1cccnc1)c1ccc(F)cc1F` (stereo unspecified), -2.34%.
The figure for `O=C(NCCC(=O)N1CCCC1)c1ccc(SCc2cccnc2)cc1` is 8.95%; for `O=C([C@H]1C[C@H]2OCC[C@H]2N(CC2CC2)C1)N1CCCCO1` it is -69.2%; for `O=C(CO)N1CCC(c2cncc(-c3cccc(Cl)c3)n2)CC1` it is -0.105%.
As for `CCN(CC)C(=O)CSc1ccc(C(F)(F)F)cn1`, the figure is 12.7%.
For `Cc1cc(C)n(CC2CCCN2CCCc2nc3ccccc3o2)n1` (stereo unspecified), the cytotoxicity at 10 µM is -10.9%.
As for `CN(Cc1cc(-c2cccnc2)no1)C(=O)c1cccn1C`, the cytotoxicity at 10 µM is -1.1%.
For the molecule `NC(=O)CSc1ccccc1NC(=O)C1CCCC1`, the cytotoxicity at 10 µM is -135%.
The figure for `CNS(=O)(=O)c1ccc(C(=O)NC2CCOc3ccccc32)o1` (stereo unspecified) is -9.26%.
The figure for `CC(C)c1ccc(O)c(C(=O)N2CCN(Cc3cscn3)CC2)c1` is -3.24%; for `O=C(NCCn1nc2ccccn2c1=O)c1cc(C2CC2)[nH]n1` it is 0.763%.
As for `CC(C)[C@H]1CN(Cc2ccccn2)C[C@@H]1NS(=O)(=O)C1CC1`, the cytotoxicity at 10 µM is -0.578%.
As for `CCC(O)CN1CCN(C(=O)c2cc(Cl)cc3cccnc23)CC1` (stereo unspecified), the figure is -13.7%; as for `CCN(CC)C(=O)C1CCC2(CCNCC2)O1` (stereo unspecified), -162%; as for `CC(C)c1cc(C(=O)N2CCC3(CC2)c2ccccc2[C@@H](N)[C@@H]3O)cs1`, -7.34%.
The figure for `COC1COC2(CCN(CC3CC3)CC2)C1` (stereo unspecified) is -103%; for `CCOc1cccc(C2CC(=O)NCc3nc(N4CCCC4)sc32)c1` (stereo unspecified) it is -2.53%.
As for `Cc1nn(-c2ccc(C(=O)O)cc2)c2c1C(c1ccsc1)SCC(=O)N2` (stereo unspecified), the figure is 0.153%.
`COCCc1noc(-c2ccc(-c3ccc(N)nc3)nc2)n1`: the cytotoxicity at 10 µM amounted to 2.5%.
Regarding `CCC[C@H]1CN(S(=O)(=O)N(C)Cc2ccccc2)C[C@@H]1N`, the cytotoxicity at 10 µM is -138%.
The figure for `O=C(Cc1ccc(F)c(Br)c1)N1CCN(CCO)CC1` is -11.5%; for `Fc1ccc(-c2noc(C3COCCO3)n2)cc1F` (stereo unspecified) it is -1.21%.
As for `Cc1nc2c(c(NC(C)C)n1)CCN(C1CCOCC1)CC2`, the figure is 9.26%; as for `Cn1ncc2cnn(CC(O)COCc3ccccc3Cl)c2c1=O` (stereo unspecified), 3.8%.
Turning to `COc1cccc2cc(CNCc3ccnc(N4CCOCC4)c3)oc12`, the cytotoxicity at 10 µM was -8.55%.
The figure for `O=C1C[C@H]2[C@@H](CCN2C(=O)c2cscn2)N1Cc1cccnc1` is -0.184%; for `CCCn1nccc1C(=O)N1CCN(C2CCc3ccccc3C2)CC1` (stereo unspecified) it is -130%; for `CCc1ocnc1C(=O)N1CCCC(n2nc(C)nc2C)C1` (stereo unspecified) it is -11.5%.
Take `Cc1ncncc1-c1ccnc(N)n1`: the cytotoxicity at 10 µM is -7.22%.
The figure for `Cc1cncc(C(=O)N2CCCC3(CCCN3S(C)(=O)=O)C2)c1` (stereo unspecified) is -152%; for `Cc1nnc(-c2cccc(C#N)c2)n1C1CCCN(C(C)C)C1=O` (stereo unspecified) it is -6.74%; for `Cn1ccc(C(=O)NCCOc2ccc(C(C)(C)C)cc2)cc1=O` it is 9.71%.
As for `CCC(=O)N1CCC(c2cc(Nc3ncccn3)nc(C)n2)C1` (stereo unspecified), the figure is -24%; as for `CC(C)Nc1cc(N2CCC(n3cc(C4CC4)nn3)CC2)ncn1`, 7.88%.
As for `Cc1cccc(CN2C(=O)CO[C@@H]3CN(Cc4nccn4C)C[C@H]32)c1`, the figure is -16.7%.
As for `NC(=O)c1cccc(CN2CCOC(Cn3cccn3)C2)c1` (stereo unspecified), the cytotoxicity at 10 µM is -2.69%.
As for `COc1ccc(CNC(=O)CCc2nnc3ccccn3c2=O)cc1`, the figure is -13.5%.
As for `COc1c(C2CCCN2Cc2cn3ccsc3n2)c(C)nn1C` (stereo unspecified), the figure is -51.2%.
The figure for `Cn1ccc2ccc(C(=O)Nc3nc[nH]n3)cc21` is -1.55%; for `CC(C)CC1SCC(=O)Nc2c1cnn2C1CCCC1` (stereo unspecified) it is -2.17%.
Regarding `c1cc(CNCCc2cn3ccccc3n2)c2c(c1)OCCCO2`, the cytotoxicity at 10 µM stood at 15.2%.
As for `O=C(NCC1CCS(=O)(=O)C1)c1cccc(CN2CCCC2)c1` (stereo unspecified), the figure is -0.986%; as for `CCC[C@H]1CN(Cc2ccc(N(C)C)nc2)C[C@@H]1NS(=O)(=O)CC`, -11.9%; as for `OC[C@H]1CCN(Cc2ccc3ccccc3n2)C[C@@H]1O`, -6%.
As for `CCOc1ccccc1OCC(=O)NCc1ncc(C)c(OC)c1C`, the figure is 1.09%.
On to `COc1ccc(OC)c(NC(=O)c2nc3ccccc3n(C)c2=O)c1`, for which the cytotoxicity at 10 µM is -4.71%.
As for `CC(C)c1nccn1C1CCCN(C(=O)c2ccc3c(c2)OCO3)C1` (stereo unspecified), the figure is 4.28%; as for `CCc1noc(C2CCCCN2C(=O)c2ccn(C3CCCC3)n2)n1` (stereo unspecified), 11.8%.
The figure for `CCn1cc(S(=O)(=O)N2CCCC3(CC=CNC3=O)C2)cn1` (stereo unspecified) is -2.92%.
Regarding `Cc1cnc(N2CC[C@H]3[C@@H]2CCC(=O)N3c2cccnc2)nc1`, the cytotoxicity at 10 µM was -0.298%.
For `CN(C)c1cc2c(nn1)CCN(C(=O)c1cc3ccccc3o1)C2`, the cytotoxicity at 10 µM was -5.39%.
The figure for `CC(C)(C)n1cc(NCc2cscn2)cn1` is -6.08%.
The figure for `Cn1c(CCC(=O)N2CCC3(CCCO3)CC2)nc2cccnc21` is 0.592%; for `CC(COCC(F)(F)F)NC(=O)c1ccc(-c2ccco2)[nH]c1=O` (stereo unspecified) it is -20.1%; for `O=C(NCCn1ccnc1)NCc1ccc(N2CCCCCC2)nc1` it is 19%.
With `CCOC(=O)c1coc(N2CCC(N3CCC(O)CC3)CC2)n1`, the cytotoxicity at 10 µM was 6.41%.
As for `CCOCC1CN(Cc2ccoc2)Cc2cn(CC3CC3)nc21` (stereo unspecified), the figure is 12.1%.
The figure for `CCN(Cc1nc(COC)no1)Cc1cccnc1NC` is -43.7%; for `Cc1nc(CN2CCC(C(=O)N(C)C3CCC(C)CC3)CC2)cs1` (stereo unspecified) it is 2.84%; for `Cc1cc(CN2CCN(C(=O)NCCc3csc(C)n3)CC2)on1` it is -2.68%.
With `O=C(N1CCCC1)N1C[C@H]2CC[C@@]3(N=C(c4ccccc4)NC3=O)[C@H]2C1`, the cytotoxicity at 10 µM amounted to 0.516%.
The figure for `CNC(=O)C1CN(C(=O)c2cccnc2)CCN(S(C)(=O)=O)C1` (stereo unspecified) is 1.45%; for `CC1CCN(C(=O)[C@@H]2C[C@@H]3CCN(Cc4nccs4)C[C@H]3O2)CC1` it is -107%.
The figure for `CN(C)[C@H]1C[C@@H](Cc2cc(-c3ccc(F)cc3)on2)C1(C)C` is -12.3%; for `Cc1ccc(C(=O)Nc2ccc(N3CCCC3)cn2)cc1F` it is 47.4%.
